Active and inactive are the calls of the source.
What was measured:
[1] = target: Histone acetyltransferase KAT2A (Homo sapiens, UniProt Q92830); assay: Binding affinity to human N-terminal His-tagged GCN5 assessed as change in melting temperature at 10 uM by SYPRO orange dye-based fluorescence assay
In short: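 Thermal shift with His-tagged human bromodomain at 2 μM final in 10 mM HEPES pH 7.5, 500 mM NaCl. Compound at 10 μM final with 0.1% DMSO; SYPRO Orange at 1:1000. Equilibrated 3 min at 25 °C, then heated from 25 to 95 °C at 1 °C/min. Melting temperature shift taken from fluorescence; at least duplicate.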

[2] = target: Nucleosome-remodeling factor subunit BPTF (Homo sapiens, UniProt Q12830); assay: Binding affinity to human N-terminal His-tagged FALZ by isothermal titration calorimetry
In short: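 Bromodomain (His-tag removed by TEV for PCAF and GCN5) in the syringe, ligand in the cell. One 0.4 μL injection, then 19 of 2 μL. Dilution heat subtracted; KD from an independent single-site binding model.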

[3] = target: E3 ubiquitin-protein ligase TRIM33 (Homo sapiens) (UniProt Q9UPN9); assay: Binding affinity to human partial length TRIM33 (D882 to A1087 residues) expressed in bacterial expression system at 1 uM by BROMOscan assay
In short: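 BROMOscan bromodomain cross-screen run by an outside service, compound at 1 µM against 32 recombinant bromodomains. Binding given as percent of control.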

[4] = species on record: Mus musculus; assay: Inhibition of recombinant mouse ABL L782P/G784R/W785L/L786V mutant (27 to end residues) at 10 uM using EAIYAAPFAKKK as substrate measured after 40 mins in presence of [gamma33P]ATP by scintillation counting method
[5] = target: Bone morphogenetic protein receptor type-2 (Homo sapiens) (UniProt Q13873); assay: Inhibition of recombinant human BMPR2 (172 to 734 residues) at 10 uM using myelin basic protein as substrate measured after 120 mins in presence of [gamma33P]ATP by scintillation counting method
[6] = target: CDK6/cyclin D3 (Homo sapiens) (UniProt P30281+Q00534); assay: Inhibition of recombinant full-length human CDK6/cyclin D3 at 10 uM using histone H1 as substrate measured after 40 mins in presence of [gamma33P]ATP by scintillation counting method; assay type: protein-complex assay
[7] = target: CDK17/Cyclin-Y (Homo sapiens) (UniProt Q00537+Q8ND76); assay: Inhibition of human CDK17/cyclinY at 10 uM using PKSPKARKKL as substrate measured after 120 mins in presence of [gamma33P]ATP by scintillation counting method; assay type: protein-complex assay
In short: (§1)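 Kinase panel of 422 kinases screened by Eurofins KinaseProfiler at a single test-compound concentration of 10 µM.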

[8] = target: Dual specificity protein kinase CLK1 (Homo sapiens) (UniProt P49759); assay: Inhibition of recombinant human CLK1 (130 to end residues) at 10 uM using ERMRPRKRQGSVRRRV as substrate measured after 40 mins in presence of [gamma33P]ATP by scintillation counting method
Dual specificity protein kinase CLK1 (Homo sapiens), sequence (P49759 whole entry, looked up): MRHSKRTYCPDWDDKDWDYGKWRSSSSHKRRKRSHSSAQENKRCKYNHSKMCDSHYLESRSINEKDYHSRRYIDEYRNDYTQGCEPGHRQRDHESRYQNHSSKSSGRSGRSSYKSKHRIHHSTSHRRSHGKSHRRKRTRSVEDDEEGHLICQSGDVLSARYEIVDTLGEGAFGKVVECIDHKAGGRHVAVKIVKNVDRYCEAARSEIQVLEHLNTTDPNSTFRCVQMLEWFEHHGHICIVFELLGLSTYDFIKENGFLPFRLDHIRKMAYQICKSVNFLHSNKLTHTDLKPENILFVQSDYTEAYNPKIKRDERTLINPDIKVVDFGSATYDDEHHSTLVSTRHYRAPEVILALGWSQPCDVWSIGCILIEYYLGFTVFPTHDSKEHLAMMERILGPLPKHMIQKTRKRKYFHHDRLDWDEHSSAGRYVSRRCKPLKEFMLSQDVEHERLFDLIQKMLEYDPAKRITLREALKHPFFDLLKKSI

[9] = tested on: Mast/stem cell growth factor receptor Kit (Homo sapiens), P10721 [D816V]; assay: Inhibition of recombinant human c-Kit D816V mutant (544 to end residues) at 10 uM using poly(Glu, Tyr) 4:1 as substrate measured after 40 mins in presence of [gamma33P]ATP by scintillation counting method
[10] = tested on: Mast/stem cell growth factor receptor Kit (Homo sapiens), P10721 [V560G]; assay: Inhibition of recombinant human c-Kit V560G mutant (544 to end residues) at 10 uM using GGMEDIYFEFMGGKKK as substrate measured after 40 mins in presence of [gamma33P]ATP by scintillation counting method
[11] = target: Dual specificity tyrosine-phosphorylation-regulated kinase 2 (Homo sapiens) (UniProt Q92630); assay: Inhibition of recombinant full-length human DYRK2 at 10 uM using casein as substrate measured after 40 mins in presence of [gamma33P]ATP by scintillation counting method
Dual specificity tyrosine-phosphorylation-regulated kinase 2 (Homo sapiens), sequence (Q92630 whole entry): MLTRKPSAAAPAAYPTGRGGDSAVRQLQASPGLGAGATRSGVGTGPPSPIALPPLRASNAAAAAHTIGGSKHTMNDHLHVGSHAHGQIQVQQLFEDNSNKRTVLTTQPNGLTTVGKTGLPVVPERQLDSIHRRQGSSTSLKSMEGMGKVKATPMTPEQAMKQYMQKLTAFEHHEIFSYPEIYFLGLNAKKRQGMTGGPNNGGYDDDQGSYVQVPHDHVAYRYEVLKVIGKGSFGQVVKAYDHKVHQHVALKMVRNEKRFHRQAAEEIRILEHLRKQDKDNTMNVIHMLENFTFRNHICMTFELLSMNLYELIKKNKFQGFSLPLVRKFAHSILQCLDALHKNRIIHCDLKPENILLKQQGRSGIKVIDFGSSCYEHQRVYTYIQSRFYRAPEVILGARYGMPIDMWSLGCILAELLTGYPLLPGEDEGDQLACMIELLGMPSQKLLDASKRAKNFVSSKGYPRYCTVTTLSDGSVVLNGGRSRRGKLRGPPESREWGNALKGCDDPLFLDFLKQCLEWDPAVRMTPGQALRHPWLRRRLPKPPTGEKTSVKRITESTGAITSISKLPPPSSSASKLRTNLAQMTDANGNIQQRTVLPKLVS

[12] = target: Beta-adrenergic receptor kinase 1 (Homo sapiens) (UniProt P25098); assay: Inhibition of recombinant full-length human GRK2 at 10 uM using casein as substrate measured after 40 mins in presence of [gamma33P]ATP by scintillation counting method
Beta-adrenergic receptor kinase 1 (Homo sapiens), sequence (P25098 whole entry): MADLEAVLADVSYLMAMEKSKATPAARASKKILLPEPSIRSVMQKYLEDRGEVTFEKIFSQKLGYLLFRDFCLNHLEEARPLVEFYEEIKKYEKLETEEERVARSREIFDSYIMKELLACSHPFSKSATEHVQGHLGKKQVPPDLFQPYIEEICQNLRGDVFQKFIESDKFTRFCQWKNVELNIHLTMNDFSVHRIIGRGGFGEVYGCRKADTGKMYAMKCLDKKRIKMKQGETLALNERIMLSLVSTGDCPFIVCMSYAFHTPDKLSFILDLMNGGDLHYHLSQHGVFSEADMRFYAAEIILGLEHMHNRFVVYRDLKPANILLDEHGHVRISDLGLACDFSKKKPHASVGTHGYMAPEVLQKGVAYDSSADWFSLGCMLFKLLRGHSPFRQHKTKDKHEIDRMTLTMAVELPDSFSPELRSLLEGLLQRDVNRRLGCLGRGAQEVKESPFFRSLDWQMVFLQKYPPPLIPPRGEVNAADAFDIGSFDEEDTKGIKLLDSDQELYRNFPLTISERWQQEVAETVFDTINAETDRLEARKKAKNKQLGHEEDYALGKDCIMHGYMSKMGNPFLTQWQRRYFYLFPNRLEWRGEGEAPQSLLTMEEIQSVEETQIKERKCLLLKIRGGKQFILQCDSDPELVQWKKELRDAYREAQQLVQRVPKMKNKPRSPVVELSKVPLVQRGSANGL

[13] = target: Rhodopsin kinase GRK7 (Homo sapiens) (UniProt Q8WTQ7); assay: Inhibition of recombinant full-length human GRK7 at 10 uM using casein as substrate measured after 40 mins in presence of [gamma33P]ATP by scintillation counting method
Rhodopsin kinase GRK7 (Homo sapiens), sequence (Q8WTQ7 whole entry): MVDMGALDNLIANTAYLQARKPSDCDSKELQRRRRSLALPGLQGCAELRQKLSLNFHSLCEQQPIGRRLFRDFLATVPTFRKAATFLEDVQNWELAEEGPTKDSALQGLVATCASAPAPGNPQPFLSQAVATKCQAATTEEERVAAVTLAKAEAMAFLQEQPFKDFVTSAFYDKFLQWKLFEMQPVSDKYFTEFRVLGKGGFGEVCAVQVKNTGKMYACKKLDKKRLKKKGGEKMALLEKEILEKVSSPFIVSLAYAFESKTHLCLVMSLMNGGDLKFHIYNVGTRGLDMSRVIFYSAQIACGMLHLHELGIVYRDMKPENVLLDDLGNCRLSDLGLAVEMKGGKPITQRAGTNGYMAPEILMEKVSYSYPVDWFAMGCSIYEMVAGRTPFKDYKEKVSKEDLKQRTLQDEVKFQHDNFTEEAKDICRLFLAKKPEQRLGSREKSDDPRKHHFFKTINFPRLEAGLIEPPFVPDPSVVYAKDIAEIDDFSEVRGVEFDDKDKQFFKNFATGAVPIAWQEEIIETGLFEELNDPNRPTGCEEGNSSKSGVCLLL

[14] = target: Serine/threonine-protein kinase/endoribonuclease IRE1 (Homo sapiens) (UniProt O75460); assay: Inhibition of recombinant human IRE1 (465 to end residues) at 10 uM using myelin basic protein as substrate measured after 40 mins in presence of [gamma33P]ATP by scintillation counting method
Serine/threonine-protein kinase/endoribonuclease IRE1 (Homo sapiens), sequence (O75460 19-977 limits assumed): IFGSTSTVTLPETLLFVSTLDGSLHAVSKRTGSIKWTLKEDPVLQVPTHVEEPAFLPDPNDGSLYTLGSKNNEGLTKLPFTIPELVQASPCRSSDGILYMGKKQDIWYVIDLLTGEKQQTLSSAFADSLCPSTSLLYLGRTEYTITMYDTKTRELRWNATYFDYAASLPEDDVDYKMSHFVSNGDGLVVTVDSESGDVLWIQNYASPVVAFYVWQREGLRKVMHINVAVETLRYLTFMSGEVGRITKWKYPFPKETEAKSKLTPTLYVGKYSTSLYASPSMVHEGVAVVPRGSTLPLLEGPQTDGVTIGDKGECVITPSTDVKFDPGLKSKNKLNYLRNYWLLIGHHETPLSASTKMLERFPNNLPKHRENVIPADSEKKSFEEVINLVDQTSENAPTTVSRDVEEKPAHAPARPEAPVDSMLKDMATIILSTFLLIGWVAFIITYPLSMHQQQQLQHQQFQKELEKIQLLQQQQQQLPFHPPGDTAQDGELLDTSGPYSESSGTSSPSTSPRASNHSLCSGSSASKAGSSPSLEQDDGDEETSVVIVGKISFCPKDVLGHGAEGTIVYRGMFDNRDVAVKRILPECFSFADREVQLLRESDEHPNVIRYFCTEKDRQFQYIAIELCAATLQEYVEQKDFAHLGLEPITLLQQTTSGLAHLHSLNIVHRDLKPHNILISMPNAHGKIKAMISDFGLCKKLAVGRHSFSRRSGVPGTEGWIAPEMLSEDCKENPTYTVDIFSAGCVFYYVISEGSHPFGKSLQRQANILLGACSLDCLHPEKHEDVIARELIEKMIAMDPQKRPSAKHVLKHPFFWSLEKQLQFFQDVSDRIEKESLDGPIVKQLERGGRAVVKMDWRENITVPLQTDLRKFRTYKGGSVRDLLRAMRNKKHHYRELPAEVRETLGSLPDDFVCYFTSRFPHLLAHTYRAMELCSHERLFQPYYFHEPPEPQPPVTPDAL

[15] = target: Tyrosine-protein kinase Lck (Homo sapiens) (UniProt P06239); assay: Inhibition of recombinant full-length human Lck at 10 uM using KVEKIGEGTYGVV as substrate measured after 40 mins in presence of [gamma33P]ATP by scintillation counting method
[16] = target: Serine/threonine-protein kinase Nek3 (Homo sapiens) (UniProt P51956); assay: Inhibition of recombinant full-length human NEK3 at 10 uM using myelin basic protein as substrate measured after 40 mins in presence of [gamma33P]ATP by scintillation counting method
[17] = target: Eukaryotic translation initiation factor 2-alpha kinase 3 (Homo sapiens) (UniProt Q9NZJ5); assay: Inhibition of recombinant human PEK (536 to end residues) at 10 uM using RSRSRSRSRSRSRSR as substrate measured after 40 mins in presence of [gamma33P]ATP by scintillation counting method
[18] = target: Proto-oncogene tyrosine-protein kinase receptor Ret (Homo sapiens) (UniProt P07949); assay: Inhibition of human Ret (658 to end residues) using KKKSPGEYVNIEFG as substrate measured after 40 mins in presence of [gamma33P]ATP by scintillation counting method; in short: as §1
Proto-oncogene tyrosine-protein kinase receptor Ret (Homo sapiens), sequence (P07949 whole entry, the tested form may be a part): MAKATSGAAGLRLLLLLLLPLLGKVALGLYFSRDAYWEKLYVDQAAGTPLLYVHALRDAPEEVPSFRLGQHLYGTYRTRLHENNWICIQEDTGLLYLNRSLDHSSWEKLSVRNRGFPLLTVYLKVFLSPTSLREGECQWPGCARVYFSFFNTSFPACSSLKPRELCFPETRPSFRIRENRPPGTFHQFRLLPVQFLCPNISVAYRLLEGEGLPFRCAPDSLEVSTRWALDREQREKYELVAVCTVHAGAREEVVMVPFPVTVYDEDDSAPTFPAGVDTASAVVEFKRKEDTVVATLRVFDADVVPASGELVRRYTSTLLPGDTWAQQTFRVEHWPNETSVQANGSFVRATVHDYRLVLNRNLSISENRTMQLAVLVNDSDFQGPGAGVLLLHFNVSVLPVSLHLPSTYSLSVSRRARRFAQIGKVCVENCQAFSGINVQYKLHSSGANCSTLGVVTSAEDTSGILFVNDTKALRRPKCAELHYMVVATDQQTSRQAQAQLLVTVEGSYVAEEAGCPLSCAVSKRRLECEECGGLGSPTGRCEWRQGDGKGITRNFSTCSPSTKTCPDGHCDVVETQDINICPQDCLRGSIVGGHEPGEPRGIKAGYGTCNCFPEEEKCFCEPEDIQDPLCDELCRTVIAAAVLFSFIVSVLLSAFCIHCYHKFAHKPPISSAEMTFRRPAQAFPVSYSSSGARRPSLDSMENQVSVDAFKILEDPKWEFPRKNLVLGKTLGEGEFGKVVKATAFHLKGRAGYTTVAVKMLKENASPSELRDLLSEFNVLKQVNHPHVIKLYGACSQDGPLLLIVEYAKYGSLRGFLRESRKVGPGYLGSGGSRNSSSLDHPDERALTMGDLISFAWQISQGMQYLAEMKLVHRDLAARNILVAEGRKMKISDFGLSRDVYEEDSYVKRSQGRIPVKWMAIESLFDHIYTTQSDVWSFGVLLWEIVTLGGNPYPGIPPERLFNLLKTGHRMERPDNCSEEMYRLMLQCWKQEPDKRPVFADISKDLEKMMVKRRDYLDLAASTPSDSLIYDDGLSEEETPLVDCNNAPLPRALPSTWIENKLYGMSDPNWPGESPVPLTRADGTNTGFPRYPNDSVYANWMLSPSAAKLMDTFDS

[19] = target: Receptor-interacting serine/threonine-protein kinase 1 (Homo sapiens) (UniProt Q13546); assay: Inhibition of human RIPK1 (8 to 322 residues) using myelin basic protein as substrate measured after 120 mins in presence of [gamma33P]ATP by scintillation counting method; in short: as §1
Receptor-interacting serine/threonine-protein kinase 1 (Homo sapiens), sequence (Q13546 whole entry, the tested form may be a part): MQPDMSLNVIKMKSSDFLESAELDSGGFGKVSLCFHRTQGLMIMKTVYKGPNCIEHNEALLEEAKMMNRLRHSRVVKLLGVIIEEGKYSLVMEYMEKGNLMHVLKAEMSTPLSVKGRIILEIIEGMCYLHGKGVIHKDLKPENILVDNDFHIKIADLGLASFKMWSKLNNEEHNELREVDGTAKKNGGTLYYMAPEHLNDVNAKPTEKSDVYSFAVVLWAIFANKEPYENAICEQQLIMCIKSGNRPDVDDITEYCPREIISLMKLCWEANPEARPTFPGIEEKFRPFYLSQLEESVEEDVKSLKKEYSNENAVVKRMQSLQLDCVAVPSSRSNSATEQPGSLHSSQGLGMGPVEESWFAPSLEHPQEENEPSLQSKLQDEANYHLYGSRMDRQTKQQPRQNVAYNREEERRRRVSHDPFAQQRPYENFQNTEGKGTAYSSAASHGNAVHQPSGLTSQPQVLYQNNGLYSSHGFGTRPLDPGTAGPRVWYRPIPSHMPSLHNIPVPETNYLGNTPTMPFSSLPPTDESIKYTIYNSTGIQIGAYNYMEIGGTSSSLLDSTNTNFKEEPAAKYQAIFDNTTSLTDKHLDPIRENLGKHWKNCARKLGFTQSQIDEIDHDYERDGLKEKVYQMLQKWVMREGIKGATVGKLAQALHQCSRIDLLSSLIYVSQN

[20] = target: Serine/threonine-protein kinase Sgk3 (Homo sapiens) (UniProt Q96BR1); assay: Inhibition of human SGK3 (119 to end residues) using GRPRTSSFAEGKK as substrate measured after 40 mins in presence of [gamma33P]ATP by scintillation counting method; in short: as §1
[21] = tested on: PI3-kinase p110-alpha/p85-alpha (Homo sapiens), P27986+P42336 [E542K]; assay: Inhibition of recombinant full-length human PI3K p110alpha/p85alpha E542K mutant at 10 uM using phosphatidylinositol-4, 5-bisphosphate as substrate measured after 40 mins by fluorescence assay; assay type: protein-complex assay
[22] = target: G protein-coupled receptor kinase 5 (Homo sapiens) (UniProt P34947); assay: Inhibition of recombinant full-length human GRK5 at 10 uM using casein as substrate measured after 40 mins in presence of [gamma33P]ATP by scintillation counting method

CN1C[C@H](Nc2nc3cc[nH]c3c(=O)n2C)C[C@H](c2ccc3c(c2)OCCO3)C1
inactive: Activity [3] | inhibition [4] | inhibition [5] | inhibition [6] | inhibition [7] | inhibition [8] | inhibition [9] | inhibition [10] | inhibition [11] | inhibition [12] | inhibition [13] | inhibition [14] | inhibition [15] | inhibition [16] | inhibition [17] | inhibition [18] | inhibition [19] | inhibition [20] | inhibition [21] | inhibition [22]
7.3 °C: ΔTm [1]
917 nM: Kd [2]

Source: ChEMBL document CHEMBL4350961, “Discovery of Pyrrolo[3,2- d]pyrimidin-4-one Derivatives as a New Class of Potent and Cell-Active Inhibitors of P300/CBP-Associated Factor Bromodomain” (J Med Chem, 2019)
